PMC3828522 (Genes & Development, 2013)

B1: Pho: full-length Drosophila Pleiohomeotic, PRE-binding PcG protein (protein, UniProt Q8ST83 1-520, looked up)
chain: MAYERFGIILQSEQYDEDIGNTKVNQKMNEGNHYDLHRKNAFDRIIHSESKKGDNVINYNIHENDKIKAADNIFSSKLKMNPNMSYEMNINCFKNIGYGENQETSKVLTNSLSNNDINTEESGVVDKNSPFLTLGTTILNSNGKSRRWEQKLVHIKTMEGEFSVTMWASGISDDEYSGSDQIVGASDLLKGKEEFGIDGFTSQQNKEYQKMESKFTNAQTLEMPHPISSVQIMDHLIKERGNLSQENNISERILSKTTLSFEEPILLPDSSSIELVNETAAMTINNHRTLSNHTGNTGDLHALPSSVPFRIGLHEGQVNDCLSTISQSTHQDNTDSTGCGEMNLSEVTVSYTNDKKIACPHKGCNKHFRDSSAMRKHLHTHGPRVHVCAECGKAFVESSKLKRHQLVHTGEKPFQCTFEGCGKRFSLDFNLRTHVRIHTGDRPFVCPFDACNKKFAQSTNLKSHILTHAKAKRNTSISGKSGCSNAESNSQSEDTSANYVKVELQDSVTENHVPFVVYAD
modifications: full-length
B2: Sfmbt 4MBT domain: four malignant brain tumor (4MBT) domain of Drosophila Sfmbt (protein, UniProt Q9VK33 532-980, looked up, fragment)
chain: PTHSYDWLPRLSKENFNAAPVTCFPHAPGCEVWDNLGVGMKVEVENTDCDSIEVIQPGQTPTSFWVATILEIKGYKALMSYEGFDTDSHDFWVNLCNAEVHSVGWCATRGKPLIPPRTIEHKYKDWKDFLVGRLSGARTLPSNFYNKINDSLQSRFRLGLNLECVDKDRISQVRLATVTKIVGKRLFLRYFDSDDGFWCHEDSPIIHPVGWATTVGHNLAAPQDYLERMLAGREAMIEVHEDDATIELFKMNFTFDEYYSDGKTNSFVEGMKLEAVDPLNLSSICPATVMAVLKFGYMMIRIDSYQPDASGSDWFCYHEKSPCIFPAGFCSVNNISVTPPNGYDSRTFTWEGYLRDTGAVAAGQHLFHRIIPDHGFEVGMSLECADLMDPRLVCVATVARVVGRLLKVHFDGWTDEYDQWLDCESADIYPVGWCVLVNHKLEGPPRVAH
modifications: 4MBT domain
B3: Sfmbt^G635K/A638E: full-length Sfmbt with G635K/A638E mutations (protein)
chain: MNPSELRMMWMSSQYNSERITLEDAATLLGHPTVGLSVMEDLSAHQPTLDMNPMMSLMGGDFTGQAAATAAALGVQPGTLIATNSNNLYGFAHMGGLQQQLLQQSAAAAVFQNYAEAMDNDVENGMVGMAMEAVVDDDDQVYGQRDNNFDDNGSELEPKQEIINIDDFVMMNEDNNSYDGTDFMTSSDKDISQSSSSCMAQMPGSLGVPGVEHDLLVPLPDGLLHHKLLGTTLVPAMGTLNGNAFGNIMVSTENTSSKQMQRTYSTAKGANSTATTATCSASTSSALRSQRKTRKIEPVNRPGLVLKTPIAYRGNIDPSVIPIQKDGMAVCKRCGAIGVKHTFYTKSRRFCSMACARGELYSLVLNTKMEGDQATTSSPDPGAGSESADLPGDQQQSQSDIELDLHAAHIKNANYRFRITDQSKITQLNSFGEPMSMGGDAAANNVQMAADETIAALNGGAVGDATAPGSTEEGASTPNSYLSAAPTPKALRLFKDIYPQDDLPQIPKYERLPVPCPQMEKIISIRRRMYDPTHSYDWLPRLSKENFNAAPVTCFPHAPGCEVWDNLGVGMKVEVENTDCDSIEVIQPGQTPTSFWVATILEIKGYKALMSYEGFDTDSHDFWVNLCNAEVHSVKWCETRGKPLIPPRTIEHKYKDWKDFLVGRLSGARTLPSNFYNKINDSLQSRFRLGLNLECVDKDRISQVRLATVTKIVGKRLFLRYFDSDDGFWCHEDSPIIHPVGWATTVGHNLAAPQDYLERMLAGREAMIEVHEDDATIELFKMNFTFDEYYSDGKTNSFVEGMKLEAVDPLNLSSICPATVMAVLKFGYMMIRIDSYQPDASGSDWFCYHEKSPCIFPAGFCSVNNISVTPPNGYDSRTFTWEGYLRDTGAVAAGQHLFHRIIPDHGFEVGMSLECADLMDPRLVCVATVARVVGRLLKVHFDGWTDEYDQWLDCESADIYPVGWCVLVNHKLEGPPRVAHQQAPKPAPKPKIQRKRKPKKGAAGGKTPTDNNTQSVKSRTIALKTTPHLPKLSIKLELKPEHHNAAFYENNQPEEEGDEEDPDADGDGDGSTSHISEQSTTQSSSDLIAGSGSGSGSASLVTLATGSNKTNSSATNNKYIPRLADIDSSEPHLELVPDTWNVYDVSQFLRVNDCTAHCDTFSRNKIDGKRLLQLTKDDIMPLLGMKVGPALKISDLIAQLKCKVNPGRARSHKTNKSPFL
B4: Sfmbt-CTAP: wild-type Sfmbt with C-terminal tandem affinity purification tag, expressed from transgene (protein)
chain: MNPSELRMMWMSSQYNSERITLEDAATLLGHPTVGLSVMEDLSAHQPTLDMNPMMSLMGGDFTGQAAATAAALGVQPGTLIATNSNNLYGFAHMGGLQQQLLQQSAAAAVFQNYAEAMDNDVENGMVGMAMEAVVDDDDQVYGQRDNNFDDNGSELEPKQEIINIDDFVMMNEDNNSYDGTDFMTSSDKDISQSSSSCMAQMPGSLGVPGVEHDLLVPLPDGLLHHKLLGTTLVPAMGTLNGNAFGNIMVSTENTSSKQMQRTYSTAKGANSTATTATCSASTSSALRSQRKTRKIEPVNRPGLVLKTPIAYRGNIDPSVIPIQKDGMAVCKRCGAIGVKHTFYTKSRRFCSMACARGELYSLVLNTKMEGDQATTSSPDPGAGSESADLPGDQQQSQSDIELDLHAAHIKNANYRFRITDQSKITQLNSFGEPMSMGGDAAANNVQMAADETIAALNGGAVGDATAPGSTEEGASTPNSYLSAAPTPKALRLFKDIYPQDDLPQIPKYERLPVPCPQMEKIISIRRRMYDPTHSYDWLPRLSKENFNAAPVTCFPHAPGCEVWDNLGVGMKVEVENTDCDSIEVIQPGQTPTSFWVATILEIKGYKALMSYEGFDTDSHDFWVNLCNAEVHSVGWCATRGKPLIPPRTIEHKYKDWKDFLVGRLSGARTLPSNFYNKINDSLQSRFRLGLNLECVDKDRISQVRLATVTKIVGKRLFLRYFDSDDGFWCHEDSPIIHPVGWATTVGHNLAAPQDYLERMLAGREAMIEVHEDDATIELFKMNFTFDEYYSDGKTNSFVEGMKLEAVDPLNLSSICPATVMAVLKFGYMMIRIDSYQPDASGSDWFCYHEKSPCIFPAGFCSVNNISVTPPNGYDSRTFTWEGYLRDTGAVAAGQHLFHRIIPDHGFEVGMSLECADLMDPRLVCVATVARVVGRLLKVHFDGWTDEYDQWLDCESADIYPVGWCVLVNHKLEGPPRVAHQQAPKPAPKPKIQRKRKPKKGAAGGKTPTDNNTQSVKSRTIALKTTPHLPKLSIKLELKPEHHNAAFYENNQPEEEGDEEDPDADGDGDGSTSHISEQSTTQSSSDLIAGSGSGSGSASLVTLATGSNKTNSSATNNKYIPRLADIDSSEPHLELVPDTWNVYDVSQFLRVNDCTAHCDTFSRNKIDGKRLLQLTKDDIMPLLGMKVGPALKISDLIAQLKCKVNPGRARSHKTNKSPFL
modifications: left off: TAP tag, C-terminal, kept
B5: Sfmbt^G635K/A638E-CTAP: Sfmbt double point mutant with C-terminal TAP tag, expressed from transgene (protein)
chain: MNPSELRMMWMSSQYNSERITLEDAATLLGHPTVGLSVMEDLSAHQPTLDMNPMMSLMGGDFTGQAAATAAALGVQPGTLIATNSNNLYGFAHMGGLQQQLLQQSAAAAVFQNYAEAMDNDVENGMVGMAMEAVVDDDDQVYGQRDNNFDDNGSELEPKQEIINIDDFVMMNEDNNSYDGTDFMTSSDKDISQSSSSCMAQMPGSLGVPGVEHDLLVPLPDGLLHHKLLGTTLVPAMGTLNGNAFGNIMVSTENTSSKQMQRTYSTAKGANSTATTATCSASTSSALRSQRKTRKIEPVNRPGLVLKTPIAYRGNIDPSVIPIQKDGMAVCKRCGAIGVKHTFYTKSRRFCSMACARGELYSLVLNTKMEGDQATTSSPDPGAGSESADLPGDQQQSQSDIELDLHAAHIKNANYRFRITDQSKITQLNSFGEPMSMGGDAAANNVQMAADETIAALNGGAVGDATAPGSTEEGASTPNSYLSAAPTPKALRLFKDIYPQDDLPQIPKYERLPVPCPQMEKIISIRRRMYDPTHSYDWLPRLSKENFNAAPVTCFPHAPGCEVWDNLGVGMKVEVENTDCDSIEVIQPGQTPTSFWVATILEIKGYKALMSYEGFDTDSHDFWVNLCNAEVHSVKWCETRGKPLIPPRTIEHKYKDWKDFLVGRLSGARTLPSNFYNKINDSLQSRFRLGLNLECVDKDRISQVRLATVTKIVGKRLFLRYFDSDDGFWCHEDSPIIHPVGWATTVGHNLAAPQDYLERMLAGREAMIEVHEDDATIELFKMNFTFDEYYSDGKTNSFVEGMKLEAVDPLNLSSICPATVMAVLKFGYMMIRIDSYQPDASGSDWFCYHEKSPCIFPAGFCSVNNISVTPPNGYDSRTFTWEGYLRDTGAVAAGQHLFHRIIPDHGFEVGMSLECADLMDPRLVCVATVARVVGRLLKVHFDGWTDEYDQWLDCESADIYPVGWCVLVNHKLEGPPRVAHQQAPKPAPKPKIQRKRKPKKGAAGGKTPTDNNTQSVKSRTIALKTTPHLPKLSIKLELKPEHHNAAFYENNQPEEEGDEEDPDADGDGDGSTSHISEQSTTQSSSDLIAGSGSGSGSASLVTLATGSNKTNSSATNNKYIPRLADIDSSEPHLELVPDTWNVYDVSQFLRVNDCTAHCDTFSRNKIDGKRLLQLTKDDIMPLLGMKVGPALKISDLIAQLKCKVNPGRARSHKTNKSPFL
modifications: left off: TAP tag, C-terminal, kept

How the values were obtained:
[1] = test system: Sfmbt 4MBT, Ser633 and Ser673 mutated into proline; assay: GST pull-down and SPR, Sfmbt Ser633/Ser673 to proline mutant; type: binding, Drosophila; conditions: relative to wild type
Method in brief: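 Mutant and wild-type 6xHis-tagged Sfmbt 4MBT expressed in E. coli. GST pull-down: GST-Pho spacer (E. coli, GST column plus gel filtration) on beads with 4MBT, 2 h at 4°C in 50 mM Tris-HCl, 150 mM NaCl, 1 mM DTT; three washes, boiled in Laemmli buffer.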

Scm = assay: Pho:Scm complex formation in vitro; type: binding, Drosophila; conditions: Supplemental Fig. S5C
[2] = test system: double-stranded Pho DNA-binding site; assay: EMSA, DNA binding; set-up: species or system Drosophila; conditions: ^32P end-labeled probe, protein without partner
[3] = test system: Flag-tagged Pho (full-length); assay: Anti-Flag affinity purification of full-length Pho-Flag:Sfmbt complexes; type: binding, Drosophila; conditions: coimmunoprecipitation, full-length proteins, baculovirus system
Method in brief: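 Full-length Pho-Flag with wild-type or mutant Sfmbt expressed and purified in a baculovirus system. Cells lysed by three sonication cycles (30 bursts, 30 sec on ice each). Complexes isolated by anti-Flag affinity purification; bound proteins detected by Western blot with the indicated antibodies.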

endogenous Pho = assay: Pull-down of Sfmbt-CTAP proteins from embryo nuclear extracts; type: binding, Drosophila; conditions: nuclear extracts of 0- to 12-h-old embryos, IgG sepharose, Western blot
[4] = test system: Ubx misexpression in Sfmbt^1 homozygous cell clones; assay: Genetic rescue assay, repression of Ubx in Sfmbt^1 homozygous clones; type: in vivo, Drosophila; conditions: imaginal disc
PREs of PcG target genes = assay: ChIP of Sfmbt-CTAP proteins at PREs; type: in vivo, Drosophila
Method in brief: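 Sfmbt-CTAP transgenes (wild-type, G635K/A638E double mutant, ΔMBT1 truncation) expressed ubiquitously via daughterless-Gal4 in wild-type third instar larvae. Chromatin from imaginal discs and brains; TAP-tagged proteins immunoprecipitated with peroxidase anti-peroxidase via the protein A moiety. Triplicate ChIPs from three independent chromatin preparations per genotype. qPCR read-out given as mean percentage of input precipitated per region, ±SD.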

Molecule | mobility shift / association with DNA [2] | coimmunoprecipitation of endogenous Pho (endogenous Pho) | repression of Ubx in Sfmbt^1 mutant clones [4] | further results
B1 | induces a mobility shift | – | – | binding affinity change, Ser633 and Ser673 to proline [1]: twofold decrease in the binding affinity; stable complex formation with Scm in vitro (Scm): fails to form a stable complex
B2 | fails to stably associate with DNA | – | – | –
B3 | – | – | – | interaction with Flag-tagged Pho [3]: completely failed to interact
B4 | – | robustly coimmunoprecipitated | rescues repression of Ubx | –
B5 | – | only poorly coimmunoprecipitated | severely compromised repressor activity | reduction of ChIP signals at Ubx PREs (PREs of PcG target genes): reduced only twofold to threefold
